{"source": "ChEMBL document CHEMBL1153416", "about": "“Synthesis and anti-inflammatory properties of 1alpha,25-dihydroxy-16-ene-20-cyclopropyl-24-oxo-vitamin D3, a hypocalcemic, stable metabolite of 1alpha,25-dihydroxy-16-ene-20-cyclopropyl-vitamin D3” (J Med Chem, 2009)", "key": {"Vitamin D3 receptor [1]": {"molecular_target": "T1, Vitamin D3 receptor (Homo sapiens, UniProt P11473)", "T1 sequence (P11473 whole entry)": "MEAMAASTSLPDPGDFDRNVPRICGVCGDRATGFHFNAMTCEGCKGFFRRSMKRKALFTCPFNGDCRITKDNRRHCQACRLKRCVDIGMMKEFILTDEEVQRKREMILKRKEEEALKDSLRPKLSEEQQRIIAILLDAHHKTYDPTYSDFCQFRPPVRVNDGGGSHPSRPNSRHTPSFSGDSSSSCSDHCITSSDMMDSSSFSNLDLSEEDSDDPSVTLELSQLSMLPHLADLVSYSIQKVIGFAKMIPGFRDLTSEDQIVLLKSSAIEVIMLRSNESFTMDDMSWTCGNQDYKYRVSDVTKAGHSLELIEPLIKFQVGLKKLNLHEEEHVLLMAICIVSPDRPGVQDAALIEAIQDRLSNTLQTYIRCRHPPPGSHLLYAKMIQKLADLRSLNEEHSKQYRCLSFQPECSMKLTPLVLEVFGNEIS", "test": "Activation of VDR in human THP1 cells assessed as increase in 25-hydroxyvitamin D-24-hydroxylase mRNA expression by RT-PCR", "format": "cell-based, THP-1"}, "[2]": {"molecular_target": "T2, Vitamin D3 receptor (Homo sapiens) (UniProt P11473)", "T2 sequence (whole entry)": "T1 sequence (P11473 whole entry)", "test": "Activation of VDR in human PBMC cells assessed as increase in cathelicidin antimicrobial peptide mRNA expression at 100 pM by RT-PCR", "format": "cell-based", "how_it_was_run": "(§1)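 PBMCs were isolated from buffy coats on a Ficoll gradient. Agonists were freshly diluted in ethanol, with ethanol in the test conditions at no more than 0.00025%. RNA was DNase-treated to exclude genomic DNA. Transcripts were quantified by RT-PCR and normalized to the GAPDH signal.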"}, "PBMC [3]": {"test_system": "PBMC", "test": "Inhibition of LPS-induced IL6 production in human PBMC after 24 hrs by ELISA", "format": "functional, cell-based"}, "Vitamin D3 receptor [4]": {"molecular_target": "T1, Vitamin D3 receptor", "test": "Activation of VDR in human THP1 cells assessed as increase in cathelicidin antimicrobial peptide mRNA expression by RT-PCR", "format": "cell-based, THP-1"}, "[5]": {"molecular_target": "T2, Vitamin D3 receptor (Homo sapiens)", "test": "Activation of VDR in human PBMC cells assessed as increase in 25-hydroxyvitamin D-24-hydroxylase mRNA expression at 100 pM by RT-PCR", "format": "cell-based", "how_it_was_run": "as §1"}, "[6]": {"molecular_target": "T2, Vitamin D3 receptor (Homo sapiens)", "test": "Activation of VDR in human PBMC cells assessed as increase in 25-hydroxyvitamin D-24-hydroxylase mRNA expression at 10 pM by RT-PCR", "format": "cell-based", "how_it_was_run": "as §1"}, "Mus musculus": {"test_system": "Mus musculus", "test": "Induction of hypercalceimia in orally dosed C57BL/6 mouse administered daily for 4 days by colorimetric assay", "format": "functional", "how_it_was_run": "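Eight-week-old female C57BL/6 mice, 3 per group, were given one oral dose daily for 4 days in miglyol, at 0.01 to 300 µg/kg. Serum was taken by tail bleed on day 5 and calcium measured colorimetrically.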"}, "[7]": {"molecular_target": "T2, Vitamin D3 receptor (Homo sapiens)", "test": "Activation of VDR in human PBMC cells assessed as increase in cathelicidin antimicrobial peptide mRNA expression at 10 pM by RT-PCR", "format": "cell-based", "how_it_was_run": "as §1"}, "PBMC [8]": {"test_system": "PBMC", "test": "Inhibition of LPS-induced IL12/23p40 production in human PBMC after 24 hrs by ELISA", "format": "functional, cell-based"}, "PBMC [9]": {"test_system": "PBMC", "test": "Inhibition of IFN-gamma production in human PBMC after 5 days by ELISA-based mixed lymphocyte reaction assay", "format": "functional, cell-based", "conditions": "120 h"}, "PBMC [10]": {"test_system": "PBMC", "test": "Inhibition of LPS-induced TNFalpha production in human PBMC after 24 hrs by ELISA", "format": "functional, cell-based"}}, "note": "Calls of active or inactive are those of the source. The rule behind the calls is not given here."}
{"smiles": "C=C1/C(=C\\C=C2/CCC[C@]3(C)C(C4(CCCC(C)(C)O)CC4)=CC[C@@H]23)C[C@@H](O)C[C@@H]1O", "values": [{"measurement": "EC50", "setting": "Vitamin D3 receptor [1]", "value": 0.68, "unit": "nM"}, {"measurement": "Activity", "setting": "[2]", "value": "Active"}, {"measurement": "IC50", "setting": "PBMC [3]", "value": 3.2, "unit": "nM"}, {"measurement": "EC50", "setting": "Vitamin D3 receptor [4]", "value": 0.68, "unit": "nM"}, {"measurement": "Activity", "setting": "[5]", "value": "Active"}, {"measurement": "Activity", "setting": "[6]", "value": "Active"}, {"measurement": "MTD", "setting": "Mus musculus", "value": 1, "unit": "µg/kg"}, {"measurement": "Activity", "setting": "[7]", "value": "Active"}, {"measurement": "IC50", "setting": "PBMC [8]", "value": "< 0.001", "unit": "nM"}]}
{"smiles": "C=C1/C(=C\\C=C2/CCC[C@]3(C)C(C4(CCC(=O)C(C)(C)O)CC4)=CC[C@@H]23)C[C@@H](O)C[C@@H]1O", "values": [{"measurement": "EC50", "setting": "Vitamin D3 receptor [1]", "value": 0.69, "unit": "nM"}, {"measurement": "Activity", "setting": "[2]", "value": "Active"}, {"measurement": "IC50", "setting": "PBMC [3]", "value": 3.5, "unit": "nM"}, {"measurement": "IC50", "setting": "PBMC [9]", "value": 0.025, "unit": "nM"}, {"measurement": "EC50", "setting": "Vitamin D3 receptor [4]", "value": 0.69, "unit": "nM"}, {"measurement": "Activity", "setting": "[5]", "value": "Active"}, {"measurement": "Activity", "setting": "[6]", "value": "Active"}, {"measurement": "MTD", "setting": "Mus musculus", "value": 3, "unit": "µg/kg"}, {"measurement": "Activity", "setting": "[7]", "value": "Active"}, {"measurement": "IC50", "setting": "PBMC [8]", "value": "< 0.001", "unit": "nM"}]}
{"smiles": "C[C@]12CCC/C(=C\\C=C3C[C@@H](O)C[C@H](O)C3)[C@@H]1CC=C2C1(C/C=C/C(O)(C(F)(F)F)C(F)(F)F)CC1", "values": [{"measurement": "IC50", "setting": "PBMC [9]", "value": 0.012, "unit": "nM"}, {"measurement": "IC50", "setting": "PBMC [10]", "value": "> 100", "unit": "nM"}]}
{"smiles": "C=C1/C(=C\\C=C2/CCC[C@]3(C)C(C4(CC#CC(O)(C(F)(F)F)C(F)(F)F)CC4)=CC[C@@H]23)C[C@@H](O)C[C@@H]1O", "values": [{"measurement": "IC50", "setting": "PBMC [9]", "value": 0.045, "unit": "nM"}, {"measurement": "IC50", "setting": "PBMC [10]", "value": 1, "unit": "nM"}]}
{"smiles": "CC(C)(O)C#CCC1(C2=CC[C@H]3/C(=C/C=C4C[C@@H](O)C[C@H](O)C4)CCC[C@]23C)CC1", "values": [{"measurement": "IC50", "setting": "PBMC [9]", "value": 0.025, "unit": "nM"}, {"measurement": "IC50", "setting": "PBMC [10]", "value": 0.001, "unit": "nM"}]}
{"smiles": "C=C1/C(=C\\C=C2/CCC[C@]3(C)[C@@H]([C@H](C)CCCC(C)(C)O)CC[C@@H]23)C[C@@H](O)C[C@@H]1O", "note": "[CALCITRIOL]", "values": [{"measurement": "MTD", "setting": "Mus musculus", "value": 0.3, "unit": "µg/kg"}]}
{"smiles": "C=C1/C(=C\\C=C2/CCC[C@]3(C)C(C4(CC#CC(C)(C)O)CC4)=CC[C@@H]23)C[C@@H](O)C[C@@H]1O", "values": [{"measurement": "IC50", "setting": "PBMC [9]", "value": 0.034, "unit": "nM"}, {"measurement": "IC50", "setting": "PBMC [10]", "value": 0.001, "unit": "nM"}]}
{"smiles": "C=C1/C(=C\\C=C2/CCC[C@]3(C)C(C4(CC#CC(C)(C)O)CC4)=CC[C@@H]23)C[C@@H](O)C[C@@H]1F", "values": [{"measurement": "IC50", "setting": "PBMC [9]", "value": 0.016, "unit": "nM"}, {"measurement": "IC50", "setting": "PBMC [10]", "value": "> 100", "unit": "nM"}]}
{"smiles": "C=C1/C(=C\\C=C2/CCC[C@]3(C)C(C4(C/C=C/C(O)(C(F)(F)F)C(F)(F)F)CC4)=CC[C@@H]23)C[C@@H](O)C[C@@H]1F", "values": [{"measurement": "IC50", "setting": "PBMC [9]", "value": 0.065, "unit": "nM"}, {"measurement": "IC50", "setting": "PBMC [10]", "value": "> 100", "unit": "nM"}]}
{"smiles": "C=C1/C(=C\\C=C2/CCC[C@]3(C)C(C4(C/C=C/C(O)(C(F)(F)F)C(F)(F)F)CC4)=CC[C@@H]23)C[C@@H](O)C[C@@H]1O", "values": [{"measurement": "IC50", "setting": "PBMC [9]", "value": 0.04, "unit": "nM"}, {"measurement": "IC50", "setting": "PBMC [10]", "value": "> 100", "unit": "nM"}]}
{"smiles": "C[C@]12CCC/C(=C\\C=C3C[C@@H](O)C[C@H](O)C3)[C@@H]1CC=C2C1(CC#CC(O)(C(F)(F)F)C(F)(F)F)CC1", "values": [{"measurement": "IC50", "setting": "PBMC [9]", "value": 0.014, "unit": "nM"}, {"measurement": "IC50", "setting": "PBMC [10]", "value": "> 100", "unit": "nM"}]}
